Screening data from PubChem BioAssay.
SKKanGAS inh: S. pyogenes SKKanGAS growth inhibitors in kanamycin, primary screen, streptokinase expression inhibitor project, SKKanGAS strain, BacTiter-Glo luminescence; 6 h; inhibition, % at 7.5 µM; 300,000 compounds, 1.3% hits;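 active = mean replicate score, as percent of positive control median, at least 50; inconclusive = mean below 50 but one replicate at or above 50; inactive = mean and every replicate below 50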;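 note: strain carries kanamycin resistance gene driven by streptokinase promoter and grows in 40 µg/ml kanamycin; loss of luminescence reflects streptokinase promoter inhibition or plain growth inhibition; 0% = median of DMSO wells and 100% = positive control at its reference dose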
Beta apoptosis: inhibitors of cytokine-induced beta cell apoptosis, primary screen, luminescence | protection from apoptosis, % (concentration not given with the values) | INS-1E cytokine-induced death, ATP luminescence, 48 h; percent of positive-control rescue, neutral wells zero | 300,000 compounds, 0.8% hits;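 active = Every replicate reaches about 75%, or at least half do and their mean reaches it too, limit read from the data; inconclusive = At least half of replicates reach the limit but their mean does not; inactive = Under half of replicates reach the limit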;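 note: 0% = cytokine-treated negative control wells and 100% = positive control rescue; higher means more ATP so stronger rescue from cytokine killing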
CSC inhib: cancer stem cell viability inhibitors, primary screen, luminescence. cancer stem cell-like cells viability. inhibition, % at 7.5 µM. 300,000 compounds, 1.1% hits. AID 2717, 2010; in the data active = inhibition above about 75%; inconclusive = no clear call, values can overlap the other calls; tested in HMLE shEcad cells
Calb FLC: C. albicans growth inhibition with fluconazole, primary screen, CaCi-2 strain, Alamar Blue fluorescence; C. albicans CaCi-2 (fluconazole-resistant clinical isolate) + fluconazole, 48 h; growth inhibition, % (test concentration not listed); 300,000 compounds, 0.57% hits; AID 1979, 2009;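 active = growth inhibition above about 58% in most replicates, limit read from the data, passing the limit was not always enough; inconclusive = exactly half the replicates above a set limit; inactive = most replicates below a set limit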;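 note: all wells also contain fluconazole at 8 µg/ml as a sub-toxic cotreatment; 0% = median of DMSO wells and 100% = median of geldanamycin control wells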
T cruzi inh: inhibitors of intracellular T. cruzi growth, primary screen, luminescence, NIH3T3 host cells. T. cruzi beta-gal in NIH3T3, 90 h. inhibition, % (concentration not given with the values). 300,000 compounds, 1.4% hits. AID 1885, 2009;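 active = mean inhibition across valid replicates above about 55%, limit read from the data; inconclusive = mean below that limit but half or more replicates reach it; inactive = mean below it, under half of replicates reach it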;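 note: signal also drops with host cell toxicity which is not excluded here; 0% = plate median of DMSO wells and 100% = zero luminescence signal; higher percent means less beta-gal luminescence so fewer parasites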
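Read-out: Parasite load inhibition, % | Test system: Mouse NIH/3T3 fibroblasts infected with β-gal-expressing T. cruzi Tulahuen C4 | Amount: 5,000 cells/well | Medium: DMEM, 2% fetal bovine serum | Signal: GalScreen β-gal luminescence, detergent lysis, 60 min | Timing: 3 h attach, ≥90 h co-culture | Also added: Tulahuen C4 trypomastigotes, 5000/well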
Mdm2-MdmX inh: inhibitors of human Mdm2-MdmX association, primary screen, cell-based, luminescence, split luciferase, SaOS-2, uHTS. 330,000 compounds, 3% hits. AID 485346, 2010. inhibition, % at 8 µM. SaOS-2 split-luciferase Mdm2/MdmX complementation. Protein Mdm4 (Homo sapiens) + E3 ubiquitin-protein ligase Mdm2 (Homo sapiens), …;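 active = inhibition of at least 50% at 8 µM in the primary screen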
Target sequence (O15151 whole entry, looked up): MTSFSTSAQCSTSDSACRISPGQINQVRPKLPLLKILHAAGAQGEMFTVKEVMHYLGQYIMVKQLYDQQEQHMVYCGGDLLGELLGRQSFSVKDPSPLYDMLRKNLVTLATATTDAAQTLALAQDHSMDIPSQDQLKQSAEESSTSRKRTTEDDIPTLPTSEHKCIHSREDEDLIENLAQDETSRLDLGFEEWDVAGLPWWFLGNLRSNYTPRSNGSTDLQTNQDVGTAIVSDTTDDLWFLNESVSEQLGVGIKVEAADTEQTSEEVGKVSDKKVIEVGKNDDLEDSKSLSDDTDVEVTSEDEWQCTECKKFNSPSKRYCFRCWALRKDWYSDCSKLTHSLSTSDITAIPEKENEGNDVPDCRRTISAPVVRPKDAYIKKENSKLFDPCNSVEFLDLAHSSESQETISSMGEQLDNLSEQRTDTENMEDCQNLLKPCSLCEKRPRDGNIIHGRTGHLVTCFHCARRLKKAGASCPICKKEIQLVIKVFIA
Target sequence (Q00987 whole entry, looked up): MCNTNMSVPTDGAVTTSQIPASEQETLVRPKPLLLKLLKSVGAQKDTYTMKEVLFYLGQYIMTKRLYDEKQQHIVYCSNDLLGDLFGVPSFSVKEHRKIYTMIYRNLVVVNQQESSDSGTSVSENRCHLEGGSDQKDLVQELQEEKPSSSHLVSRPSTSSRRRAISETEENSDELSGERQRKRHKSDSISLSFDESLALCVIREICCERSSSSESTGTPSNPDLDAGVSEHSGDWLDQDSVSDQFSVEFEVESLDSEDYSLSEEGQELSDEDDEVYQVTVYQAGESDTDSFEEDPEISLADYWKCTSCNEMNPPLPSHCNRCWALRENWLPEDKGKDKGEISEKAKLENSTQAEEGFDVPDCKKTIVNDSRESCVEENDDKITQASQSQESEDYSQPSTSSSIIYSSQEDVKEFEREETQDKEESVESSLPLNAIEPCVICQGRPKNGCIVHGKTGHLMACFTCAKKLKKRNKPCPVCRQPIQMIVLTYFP
* = called active by the depositor; u = inconclusive; x = no result shown. The list is not random: actives were taken first. Their share in the collection is about 5.7%.

SMILES	SKKanGAS inh	Beta apoptosis	CSC inhib	Calb FLC	T cruzi inh	Mdm2-MdmX inh
COc1ccc(S(=O)(=O)N2CCCCCC2)cc1N(C)S(=O)(=O)c1ccc(Cl)cc1	7.2	12.1	7.1	4.7	64.3*	18.9
CCOC(=O)c1ccc(NC(=O)c2ccc(CO)c(C(=O)NC3CCN(C(=O)OCC)CC3)c2)cc1	6.7	7.1	-2.6	104.1*	-2.8	8.8
CCOC(=O)Cc1ccc(NCc2ccc(Cl)cc2)cc1	0.0	-7.7	3.2	-14.1	55.8*	13.2
Clc1ccc(COn2c(-c3ccc(Cl)cc3)nc3ccccc32)cc1	52.5*	9.9	41.8	6.1	45.9	21.2
O=C(CC(=O)NCc1ccccc1)NCc1ccccc1	-2.7	x	-5.1	-2.8	-13.4	11.1
COc1cccc(Cn2nc3c4cc(F)ccc4n(Cc4ccc(F)cc4)cc-3c2=O)c1	-1.6	x	x	-6.5	1.5	14.8
C#CCOCCOCCOCCNc1nc(N2CCN(C(=O)CCCCCCCCCCNC(=O)[C@H]([C@@H](C)CC)n3cc(CCCCN=C(N)N)nn3)CC2)nc(N2CCN(C(=O)CCCCCCCCCCNC(=O)[C@H](CO)n3cc(CCCCCN)nn3)CC2)n1	x	108.0*	18.4	x	x	4.1
CC(NC(=O)c1ccc(NC(=O)CC2SC(N3CCCC3)=NC2=O)cc1)c1ccccc1 (configuration not stated)	x	-8.9	x	x	x	18.5
O=C(CSc1ncnc2c1cnn2-c1ccccc1)NC1CCCC1	0.3	4.8	0.0	-23.3	-0.4	5.3
FC(F)(F)c1cc(-c2ccccc2)nc(N2CCCCCC2)n1	86.2*	2.0	24.1	-1.5	10.4	26.3
O=C(Nc1ccc(C2=NCCN2)cc1)c1ccc(C(=O)Nc2ccc(C3=NCCN3)cc2)c(Cl)c1	16.8	19.2	-18.8	90.3*	13.8	5.7
Cc1cccc(Nc2c([N+](=O)[O-])cc(C(=O)N3CC(=O)Nc4ccccc43)cc2[N+](=O)[O-])c1	-2.6	4.0	-16.3	25.7	83.9*	5.6
COc1cccc(C2C3=C(N=c4s/c(=C\c5ccc(OCC(=O)O)cc5)c(=O)n42)c2ccccc2CC3)c1 (configuration not stated)	101.6*	3.0	22.2	17.9	-0.5	22.7
C/C(=N\Nc1nc(C)cc(-c2ccccc2)n1)c1ccc(O)cc1	-0.2	82.9*	-8.3	-1.5	-2.5	26.0
O=C(Cn1ncc(Cl)c(Cl)c1=O)N1CCN(Cc2ccccc2)CC1	1.8	x	x	1.3	67.4*	x
COc1ccc(N2CCN(C(=O)c3ccccc3NS(=O)(=O)c3ccc(C)cc3)CC2)cc1	2.3	9.0	-0.2	25.0	0.7	0.4
COc1ccc(-c2noc(N3CCC(C(=O)NCCCN4CCCCC4)CC3)n2)cc1	0.6	-9.4	-14.3	2.4	-13.9	-6.6
COc1cccc(CC(=O)Nc2cc(S(=O)(=O)N3CCOCC3)ccc2OC)c1	x	x	x	x	x	5.3
C=CCn1c(=O)[nH]c2cc(C(=O)N3CCN(c4cc(C)ccc4C)CC3)ccc2c1=O	8.8	2.9	-6.5	-12.3	5.8	29.3
COc1cc(/C=N/NC(=O)c2nc3ccccn3c2C)cc(OC)c1O	-0.3	1.5	0.9	0.3	80.9*	-2.8
Cc1cc(C(=O)N/N=C/c2cc(Br)cc(Br)c2OC(=O)c2ccccc2)n[nH]1	18.0	94.4*	x	36.3	48.2	48.1
O=C(NC(=S)NNS(=O)(=O)c1ccc(Cl)cc1)c1cccnc1	-0.8	3.6	-7.8	-9.5	-6.1	-18.1
CCc1ccc2oc(=O)cc(CN3CCN(Cc4ccccc4)CC3)c2c1	4.7	4.2	4.3	3.2	61.4*	7.2
O=C(Cc1ccccc1F)Nc1nc(-c2ccc(F)c(F)c2)cs1	41.9	-2.0	60.0	-30.5	11.7	-3.9
CN1CCN(C(=O)c2ccc3c(c2)N(C)C(=O)/C(=C/c2cccc(Cl)c2)S3)CC1	36.9	-4.9	-15.1	19.3	6.7	45.6
Cc1ccc2nsnc2c1S(=O)(=O)N(Cc1ccco1)Cc1cc2cccc(C)c2[nH]c1=O	-1.2	x	33.1	8.5	4.2	35.2
O=C(c1cccs1)N1CCC(c2nc3c(nnn3Cc3ccccc3Cl)c(=O)[nH]2)CC1	51.7*	x	-5.2	4.2	4.4	31.2
Cn1c(N)c(C(=O)COC(=O)CCCc2c[nH]c3ccccc23)c(=O)n(C)c1=O	75.2*	0.2	3.0	-0.6	-3.8	0.2
